ChEMBL document CHEMBL4808183, “Betulonic Acid Derivatives Interfering with Human Coronavirus 229E Replication via the nsp15 Endoribonuclease” (J Med Chem, 2021)
Activity calls are given as the source filed them. No cut-off for these calls is given here.

Columns and labels:
[1] = biological target: Replicase polyprotein 1ab (Human coronavirus 229E) (UniProt P0C6X1); experiment: Inhibition of nsp15 in Human coronavirus 229E infected in human embryonic lung fibroblast cells assessed as reduction in viral RNA synthesis at early stage of RNA synthesis at 6.3 uM treated 6 hrs post infection by RT-qPCR based time-of-addition assay; format: cell-based
[2] = (§1) Antiviral activity against Human coronavirus 229E infected in human embryonic lung fibroblast cells assessed as reduction in virus-induced cytopathic effect incubated for 5 days by MTS cell viability assay; format: functional, cell-based; details: 120 h
Outline: (§2)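 Confluent HEL cell cultures given serial compound dilutions together with HCoV-229E at MOI 100 and held 5 days at 35 °C. Virus-induced CPE was scored by microscopy. MTS reagent was then added and absorbance at 490 nm read 24 h later. EC50 was taken from the MTS or microscopic read-out and CC50 from MTS. SI = CC50/EC50, both by MTS. Mean ± SEM of three independent experiments.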

[3] = Antiviral activity against Human coronavirus 229E infected in human embryonic lung fibroblast cells assessed as reduction in virus-induced cytopathic effect incubated for 5 days by microscopy; format: functional, cell-based; details: 120 h; outline: as §2
[4] = Cytotoxicity against mock-infected human embryonic lung fibroblast cells incubated for 5 days by MTS assay; format: cell-based; details: time 5 day; outline: as §2
[5] = as §1, with “Selectivity index, ratio of CC50 for cytotoxicity against mock-infected human embryonic lung fibroblast cells incubated for 5 days by MTS assay to EC50 for antiviral” for “Antiviral”; format: toxicity, cell-based; details: time 5 day, read-out: Ratio CC50/EC50; outline: as §2
[6] = test system: SARS-CoV-2; experiment: Antiviral activity against SARS-CoV-2 infected in eGFP expressing Vero E6 cells assessed as reduction in virus-induced cytopathic effect cells pretreated for 24 hrs measure after 4 days post infection by MTS cell viability assay; format: functional, organism-based; details: Severe acute respiratory syndrome coronavirus 2
[7] = test system: Human immunodeficiency virus; experiment: Antiviral activity against HIV; format: functional, organism-based
[8] = test system: Herpes simplex virus unknown type; experiment: Antiviral activity against Herpes simplex virus; format: functional
[9] = test system: Vaccinia virus; experiment: Antiviral activity against Vaccinia virus; format: functional, organism-based; details: Orthopoxvirus vaccinia
[10] = test system: Human adenovirus 2; experiment: Antiviral activity against Adenovirus; format: functional
[11] = test system: Vesicular stomatitis virus; experiment: Antiviral activity against Vesicular stomatitis virus; format: functional, organism-based
[12] = test system: Coxsackievirus B4; experiment: Antiviral activity against Coxsackie B4 virus; format: functional, organism-based
[13] = test system: Respiratory syncytial virus; experiment: Antiviral activity against Respiratory syncytial virus; format: functional, organism-based
[14] = test system: Human respirovirus 3; experiment: Antiviral activity against Parainfluenza-3 virus; format: functional, organism-based
[15] = test system: Reovirus sp.; experiment: Antiviral activity against Reovirus-1; format: functional, organism-based
[16] = test system: Sindbis virus; experiment: Antiviral activity against Sindbis virus; format: functional, organism-based
[17] = test system: Punta Toro virus; experiment: Antiviral activity against Punta Toro virus; format: functional, organism-based
[18] = test system: Yellow fever virus; experiment: Antiviral activity against Yellow fever virus; format: functional, organism-based
[19] = test system: Influenza A virus; experiment: Antiviral activity against Influenza virus; format: functional
[20] = test system: Fibroblast; experiment: Inhibition of nsp15 K60R drug-resistant mutant in Human coronavirus 229E infected in human embryonic lung fibroblast cells assessed as reduction in virus yield; format: cell-based
Outline: (§3)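 Virus yield assay in confluent HEL cells. Serial compound dilutions were added, and cells were infected at MOI 100 with wild-type, EndoU-deficient (H250A nsp15) or passage-selected (K60R or T66I nsp15) HCoV-229E. After 4 h at 35 °C, the inoculum was removed and compound re-added. Supernatant was lysed at 3 days p.i. and N-gene RNA copies measured by one-step RT-qPCR. Results are fold reduction versus the no-compound control, from three independent experiments.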

[21] = test system: Fibroblast; experiment: Inhibition of nsp15 T66I drug-resistant mutant in Human coronavirus 229E infected in human embryonic lung fibroblast cells assessed as reduction in virus yield; format: cell-based; outline: as §3
[22] = biological target: Replicase polyprotein 1ab (Human coronavirus 229E) (UniProt P0C6X1); experiment: Inhibition of nsp15 in Human coronavirus 229E infected in human embryonic lung fibroblast cells assessed as reduction in viral RNA synthesis at early stage of RNA synthesis at 15 uM treated 6 hrs post infection by RT-qPCR based time-of-addition assay; format: cell-based
Outline: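 Confluent HEL cells infected with HCoV-229E (MOI 100). Compound at 15 μM was added at -0.5 to 8 h p.i. At 16 h p.i. cells were washed with ice-cold PBS and lysed on ice, then heated 10 min at 75 °C and DNase-treated. Viral RNA was measured by one-step RT-qPCR against the N gene, using a plasmid standard for absolute copies. Values are relative to the no-compound virus control, from two independent experiments.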

[23] = Antiviral activity against Human coronavirus 229E harboring reverse engineered EndoU-deficient H250A mutant infected in human embryonic lung fibroblast cells assessed as fold reduction in virus yield measured up to 40 uM; format: functional; details: dose microM <=40; outline: as §3
[24] = biological target: Replicase polyprotein 1ab (Human coronavirus 229E) (UniProt P0C6X1); experiment: Inhibition of nsp15 in wild type Human coronavirus 229E infected in human embryonic lung fibroblast cells assessed as reduction in virus yield; format: cell-based
Outline: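 Confluent HEL cells (or semiconfluent 16HBE) with serial compound dilutions, infected with wild-type HCoV-229E at MOI 100. After 4 h at 35 °C the inoculum was removed and compound re-added. Supernatants were taken at 3 days p.i., lysed, and heated 10 min at 75 °C. Three independent experiments.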

CO/C1=C\C(C)=C\[C@@H](C)[C@@H](O)[C@@H](C)C/C(C)=C/C=C/[C@H](OC)[C@@H]([C@@H](C)[C@@H](O)[C@H](C)[C@@]2(O)C[C@@H](O)[C@H](C)[C@@H](C(C)C)O2)OC1=O
Activity [1]: Active

CC(C)[C@@H]1CC[C@]2(C(=O)O)CC[C@]3(C)[C@H](CC[C@@H]4[C@@]5(C)Cc6nnn([C@@H](C)c7ccccc7)c6C(C)(C)[C@@H]5CC[C@]43C)[C@@H]12
EC50 [2]: 13000 nM | EC50 [3]: 6100 nM | CC50 at 120 h [4]: > 99000 nM | selectivity ratio at 120 h [5]: > 7.6 | Activity [6]: Active | Activity [7]: inactive | Activity [8]: inactive | Activity [9]: inactive | Activity [10]: inactive | Activity [11]: inactive | Activity [12]: inactive | Activity [13]: inactive | Activity [14]: inactive | Activity [15]: inactive | Activity [16]: inactive | Activity [17]: inactive | Activity [18]: inactive | Activity [19]: inactive

N#C[C@@]1(c2ccc3c(N)ncnn23)O[C@H](CO)[C@@H](O)[C@H]1O [GS-441524]
EC50 [2]: 2300 nM | EC50 [3]: 3200 nM | CC50 at 120 h [4]: > 100000 nM | selectivity ratio at 120 h [5]: > 44 | EC99 [20]: > 40 µM | Activity [21]: Active

C=C(C)[C@@H]1CC[C@]2(C(=O)O)CC[C@]3(C)[C@H](CC[C@@H]4[C@@]5(C)Cc6nnn(Cc7ccco7)c6C(C)(C)[C@@H]5CC[C@]43C)[C@@H]12
EC50 [2]: 2600 nM | EC50 [3]: 1100 nM | CC50 at 120 h [4]: 20000 nM | selectivity ratio at 120 h [5]: 8 | Activity [7]: inactive | Activity [8]: inactive | Activity [9]: inactive | Activity [10]: inactive | Activity [11]: inactive | Activity [12]: inactive | Activity [13]: inactive | Activity [14]: inactive | Activity [15]: inactive | Activity [16]: inactive | Activity [17]: inactive | Activity [18]: inactive | Activity [19]: inactive

C=C(C)[C@@H]1CC[C@]2(C(=O)O)CC[C@]3(C)[C@H](CC[C@@H]4[C@@]5(C)Cc6nnn([C@@H](C)c7ccccc7)c6C(C)(C)[C@@H]5CC[C@]43C)[C@@H]12
EC50 [2]: 650 nM | EC50 [3]: 600 nM | CC50 at 120 h [4]: 49000 nM | selectivity ratio at 120 h [5]: 76 | Activity [6]: Active | Activity [22]: Active | Activity [7]: inactive | Activity [8]: inactive | Activity [9]: inactive | Activity [10]: inactive | Activity [11]: inactive | Activity [12]: inactive | Activity [13]: inactive | Activity [14]: inactive | Activity [15]: inactive | Activity [16]: inactive | Activity [17]: inactive | Activity [18]: inactive | Activity [19]: inactive | EC99 [20]: 2.9 µM | Activity [21]: inactive | fold change (FC) [23]: 23 | fold change (FC) [24]: 1480

C=C(C)[C@@H]1CC[C@]2(C(=O)O)CC[C@]3(C)[C@H](CC[C@@H]4[C@@]5(C)Cc6nnn(CCc7c[nH]c8ccccc78)c6C(C)(C)[C@@H]5CC[C@]43C)[C@@H]12
EC50 [2]: 560 nM | EC50 [3]: 240 nM | CC50 at 120 h [4]: 3200 nM | selectivity ratio at 120 h [5]: 6 | Activity [7]: inactive | Activity [8]: inactive | Activity [9]: inactive | Activity [10]: inactive | Activity [11]: inactive | Activity [12]: inactive | Activity [13]: inactive | Activity [14]: inactive | Activity [15]: inactive | Activity [16]: inactive | Activity [17]: inactive | Activity [18]: inactive | Activity [19]: inactive
